Source: ChEMBL document CHEMBL4346672, “Antimicrobial and KPC/AmpC inhibitory activity of functionalized benzosiloxaboroles” (Eur J Med Chem, 2019)
Activity calls are given as the source filed them. The rule behind the calls is not given here.

Tests used:
[1] = tested on: Stenotrophomonas maltophilia; test: Antibacterial activity against Stenotrophomonas maltophilia ATCC 13637 assessed as diameter of zone inhibition measured after 18 hrs by CLSI disc diffusion method; type: functional
In short: (§1)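 Disc diffusion on Mueller-Hinton II agar. Compounds dissolved in DMSO. Strains stored at -80 °C and subcultured twice on tryptic soy agar before testing. Inhibition zones read after 35 °C, 18 h.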

[2] = tested on: Staphylococcus epidermidis; test: Antibacterial activity against Staphylococcus epidermidis ATCC 12228 assessed as diameter of zone inhibition measured after 18 hrs by CLSI disc diffusion method; type: functional; in short: as §1
[3] = tested on: Enterobacter cloacae; test: Antibacterial activity against Enterobacter cloacae DSM 6234 assessed as diameter of zone inhibition measured after 18 hrs by CLSI disc diffusion method; type: functional; in short: as §1
[4] = tested on: Serratia marcescens; settings: ATCC 13880
[5] = tested on: Candida tropicalis; test: Antifungal activity against Candida tropicalis IBA 171 assessed as diameter of zone inhibition incubated for 24 hrs by CLSI disc diffusion method; type: functional
In short: (§2)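 Yeast disc diffusion on Mueller-Hinton agar supplemented with 2% glucose and 0.5 mg/L methylene blue. Compounds in DMSO. Yeasts subcultured on Sabouraud dextrose agar before testing. Zones read after 35 °C, 24 h.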

[6] = tested on: Bacillus subtilis; test: Antibacterial activity against Bacillus subtilis ATCC 6633 assessed as diameter of zone inhibition measured after 18 hrs by CLSI disc diffusion method; type: functional; in short: as §1
[7] = tested on: Staphylococcus aureus; test: Antibacterial activity against Staphylococcus aureus ATCC 6538P assessed as diameter of zone inhibition measured after 18 hrs by CLSI disc diffusion method; type: functional; in short: as §1
[8] = tested on: Pseudomonas aeruginosa; test: Antibacterial activity against Pseudomonas aeruginosa ATCC 27853 assessed as diameter of zone inhibition measured after 18 hrs by CLSI disc diffusion method; type: functional, organism-based; in short: as §1
[9] = tested on: Klebsiella pneumoniae; settings: ATCC 13883
[10] = tested on: Meyerozyma guilliermondii; test: Antifungal activity against Candida guilliermondii IBA 155 assessed as diameter of zone inhibition incubated for 24 hrs by CLSI disc diffusion method; type: functional; in short: as §2
[11] = tested on: Enterococcus faecium; test: Antibacterial activity against Enterococcus faecium ATCC 6057 assessed as diameter of zone inhibition measured after 18 hrs by CLSI disc diffusion method; type: functional; in short: as §1
[12] = tested on: Pichia kudriavzevii; test: Antifungal activity against Candida krusei ATCC 6258 assessed as diameter of zone inhibition incubated for 24 hrs by CLSI disc diffusion method; type: functional; in short: as §2
[13] = Dissociation constant, pKa1 of compound in 0.1 M NaOH by potentiometric analysis; type: physicochemical
[14] = tested on: Escherichia coli; test: Antibacterial activity against Escherichia coli ATCC 25922 assessed as diameter of zone inhibition measured after 18 hrs by CLSI disc diffusion method; type: functional; in short: as §1
[15] = tested on: Saccharomyces cerevisiae; test: Antifungal activity against Saccharomyces cerevisiae ATCC 9763 diameter of zone inhibition incubated for 24 hrs by CLSI disc diffusion method; type: functional
In short: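 Disc-diffusion run on Mueller-Hinton II agar with 2% glucose and 0.5 mg/L methylene blue, using compounds in DMSO. Yeast was precultured on Sabouraud dextrose agar (24–48 h, 30 °C). Zones read after 24 h at 35 °C.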

[16] = tested on: Acinetobacter baumannii; test: Antibacterial activity against Acinetobacter baumannii ATCC 19606 assessed as diameter of zone inhibition measured after 18 hrs by CLSI disc diffusion method; type: functional; in short: as §1
[17] = tested on: Proteus mirabilis; test: Antibacterial activity against Proteus mirabilis ATCC 12453 assessed as diameter of zone inhibition measured after 18 hrs by CLSI disc diffusion method; type: functional; in short: as §1
[18] = tested on: Burkholderia cepacia; test: Antibacterial activity against Burkholderia cepacia ATCC 25416 assessed as diameter of zone inhibition measured after 18 hrs by CLSI disc diffusion method; type: functional; in short: as §1
[19] = tested on: Bordetella bronchiseptica; test: Antibacterial activity against Bordetella bronchiseptica ATCC 4617 assessed as diameter of zone inhibition measured after 18 hrs by CLSI disc diffusion method; type: functional; in short: as §1
[20] = tested on: Enterococcus faecalis; test: Antibacterial activity against Enterococcus faecalis ATCC 29212 assessed as diameter of zone inhibition measured after 18 hrs by CLSI disc diffusion method; type: functional; in short: as §1
[21] = tested on: Candida parapsilosis; test: Antifungal activity against Candida parapsilosis ATCC 22019 assessed as diameter of zone inhibition incubated for 24 hrs by CLSI disc diffusion method; type: functional; in short: as §2
[22] = tested on: Candida albicans; test: Antifungal activity against Candida albicans ATCC 90028 assessed as diameter of zone inhibition incubated for 24 hrs by CLSI disc diffusion method; type: functional; in short: as §2

With C[Si]1(C)OB(O)c2cccc(Br)c21 the “diameter of the inhibition zone (DIZ)” value [1] was 13 mm, the “diameter of the inhibition zone (DIZ)” value [2] was 30 mm and the “diameter of the inhibition zone (DIZ)” value [3] was “inactive”. The DIZ [4] was “inactive”, the “diameter of the inhibition zone (DIZ)” value [5] was 14 mm and the “diameter of the inhibition zone (DIZ)” value [6] was 30 mm. The “diameter of the inhibition zone (DIZ)” value [7] was 35 mm, the “diameter of the inhibition zone (DIZ)” value [8] was “inactive” and the DIZ [9] was “inactive”. For the same molecule, the “diameter of the inhibition zone (DIZ)” value [10] was 25 mm, the “diameter of the inhibition zone (DIZ)” value [11] was 24 mm and the “diameter of the inhibition zone (DIZ)” value [12] was 24 mm. For the same molecule, the pKa [13] was 6.5, the “diameter of the inhibition zone (DIZ)” value [14] was “inactive” and the “diameter of the inhibition zone (DIZ)” value [15] was 30 mm. The “diameter of the inhibition zone (DIZ)” value [16] was “inactive”, the “diameter of the inhibition zone (DIZ)” value [17] was 15 mm and the “diameter of the inhibition zone (DIZ)” value [18] was “inactive”. For the same molecule, the “diameter of the inhibition zone (DIZ)” value [19] was “inactive”, the “diameter of the inhibition zone (DIZ)” value [20] was 16 mm and the “diameter of the inhibition zone (DIZ)” value [21] was 12 mm. For the same molecule, the “diameter of the inhibition zone (DIZ)” value [22] was 17 mm.
